Results reported in ChEMBL document CHEMBL1125231, “Synthesis, peroxidating ability, and antineoplastic evaluation of 1-[(aminoalkyl)amino]-4-hydroxy-10-imino-9-anthracenones” (J Med Chem, 1991).
In brackets after ≈: the same amount, converted by molar mass.

Columns and labels:
[1] = test system: L1210; assay: Effective concentration against inhibition of L1210 mouse leukemia cells in tissue culture; type: functional, cell-based
How it was run: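 L1210 mouse leukemia cells seeded at 0.05 × 10^6 cells/mL. Compounds, as hydrochlorides dissolved in 50% ethanol, added at four concentrations. Growth over 48 h measured by cellular protein content. EC50 taken as the concentration giving 50% inhibition of 48-h growth.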

[2] = test system: P388; assay: In vivo inhibitory activity against P388 murine leukemia cells and the ratio of medium survival time expressed as percent of untreated controls (%T/C) at doses of 80,40,20mg/kg (7/7*); type: functional, Mus musculus
[3] = test system: P388; assay: In vivo inhibitory activity against P388 murine leukemia cells and the ratio of medium survival time expressed as percent of untreated controls (%T/C) at dose of 5 mg/kg (7/7*); type: functional, Mus musculus
[4] = test system: P388; assay: In vivo inhibitory activity against P388 murine leukemia cells and the ratio of medium survival time expressed as percent of untreated controls (%T/C) at dose of 2.5 mg/kg (7/7*); type: functional, Mus musculus
[5] = The capacity to stimulate NADH oxidation was determined.; type: functional
How it was run: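 Cell-free NADH oxidation in 1 mL of 0.05 M Tris-HCl, pH 7.2, with 100 µM compound (hydrochloride), 100 µM NADH and 1 unit/mL NADH dehydrogenase. NADH consumption started by adding the enzyme. Rate expressed as µmol/min.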

[6] = test system: P388; assay: In vivo inhibitory activity against P388 murine leukemia cells and the ratio of medium survival time expressed as percent of untreated controls (%T/C) at dose of 10 mg/kg (7/7*); type: functional, Mus musculus
[7] = test system: P388; assay: In vivo inhibitory activity against P388 murine leukemia cells and the ratio of medium survival time expressed as percent of untreated controls (%T/C) at dose of 7.5 mg/kg (7/7*); type: functional, Mus musculus
[8] = test system: P388; assay: In vivo inhibitory activity against P388 murine leukemia cells and the ratio of medium survival time expressed as percent of untreated controls (%T/C) at dose of 15 mg/kg (7/7*); type: functional, Mus musculus
[9] = test system: P388; assay: In vivo inhibitory activity against P388 murine leukemia cells and the ratio of medium survival time expressed as percent of untreated controls (%T/C) at doses of 60,30mg/kg (7/7*); type: functional, Mus musculus
[10] = test system: P388; assay: In vivo inhibitory activity against P388 murine leukemia cells and the ratio of medium survival time expressed as percent of untreated controls (%T/C) at dose of 3.78, 1.87 mg/kg (7/7*); type: functional, Mus musculus
[11] = test system: P388; assay: In vivo inhibitory activity against P388 murine leukemia cells and the ratio of medium survival time expressed as percent of untreated controls (%T/C) at dose of 12.5 mg/kg (6/6*); type: functional, Mus musculus
[12] = test system: P388; assay: In vivo inhibitory activity against P388 murine leukemia cells and the ratio of medium survival time expressed as percent of untreated controls (%T/C) at dose of 25 mg/kg (6/6*); type: functional, Mus musculus
[13] = test system: P388; assay: In vivo inhibitory activity against P388 murine leukemia cells and the ratio of medium survival time expressed as percent of untreated controls (%T/C) at dose of 6.25 mg/kg (6/6*); type: functional, Mus musculus
[14] = test system: P388; assay: In vivo inhibitory activity against P388 murine leukemia cells and the ratio of medium survival time expressed as percent of untreated controls (%T/C) at dose of 3.12 mg/kg (6/6*); type: functional, Mus musculus
[15] = test system: P388; assay: In vivo inhibitory activity against P388 murine leukemia cells and the ratio of medium survival time expressed as percent of untreated controls (%T/C) at doses of 40,20mg/kg (7/7*); type: functional, Mus musculus
[16] = test system: P388; assay: In vivo inhibitory activity against P388 murine leukemia cells and the ratio of medium survival time expressed as percent of untreated controls (%T/C) at dose of 80 mg/kg (7/7*); type: functional, Mus musculus
[17] = test system: P388; assay: In vivo inhibitory activity against P388 murine leukemia cells and the ratio of medium survival time expressed as percent of untreated controls (%T/C) at doses of 10,5,2,5 mg/kg (7/7*); type: functional, Mus musculus
[18] = test system: P388; assay: In vivo inhibitory activity against P388 murine leukemia cells and the ratio of medium survival time expressed as percent of untreated controls (%T/C) at dose of 20 mg/kg (6/6*); type: functional, Mus musculus
[19] = test system: P388; assay: In vivo inhibitory activity against P388 murine leukemia cells and the ratio of medium survival time expressed as percent of untreated controls (%T/C) at dose of 10 mg/kg (6/6*); type: functional, Mus musculus
[20] = test system: P388; assay: In vivo inhibitory activity against P388 murine leukemia cells and the ratio of medium survival time expressed as percent of untreated controls (%T/C) at dose of 40 mg/kg (6/6*); type: functional, Mus musculus
[21] = test system: P388; assay: In vivo inhibitory activity against P388 murine leukemia cells and the ratio of medium survival time expressed as percent of untreated controls (%T/C) at dose of 2.5 mg/kg (6/6*); type: functional, Mus musculus
[22] = test system: P388; assay: In vivo inhibitory activity against P388 murine leukemia cells and the ratio of medium survival time expressed as percent of untreated controls (%T/C) at dose of 80 mg/kg (5/6*); type: functional, Mus musculus
[23] = test system: P388; assay: In vivo inhibitory activity against P388 murine leukemia cells and the ratio of medium survival time expressed as percent of untreated controls (%T/C) at dose of 5 mg/kg (6/6*); type: functional, Mus musculus
[24] = test system: P388; assay: In vivo inhibitory activity against P388 murine leukemia cells and the ratio of medium survival time expressed as percent of untreated controls (%T/C) at dose of 25 mg/kg (7/7*); type: functional, Mus musculus
[25] = test system: P388; assay: In vivo inhibitory activity against P388 murine leukemia cells and the ratio of medium survival time expressed as percent of untreated controls (%T/C) at dose of 50 mg/kg (7/7*); type: functional, Mus musculus
[26] = test system: P388; assay: In vivo inhibitory activity against P388 murine leukemia cells and the ratio of medium survival time expressed as percent of untreated controls (%T/C) at dose of 12.5 mg/kg (7/7*); type: functional, Mus musculus
[27] = test system: P388; assay: In vivo inhibitory activity against P388 murine leukemia cells and the ratio of medium survival time expressed as percent of untreated controls (%T/C) at doses of 6.25,3.12,1.56mg/kg (7/7*); type: functional, Mus musculus

For `N=C1c2ccccc2C(=O)c2c(NCCNCCO)ccc(O)c21`, the EC50 [1] was 1.43 µg/mL (≈ 4.4 µM), the T/C [2] was 160% and the T/C [3] was 130%. It also gave a T/C [4] of 120%, an NADH oxidn [5] of 19.3 µM/min and a T/C [6] of 150%.

`CN(C)CCNc1ccc(O)c2c1C(=O)c1ccccc1C2=O` showed a T/C [7] of 100%, an EC50 [1] of 0.33 µg/mL (≈ 1.06 µM) and a T/C [8] of 109%. It also gave a T/C [9] of 117%, an NADH oxidation [5] of 25.7 µM/min and a T/C [10] of 91%.

For `O=C1c2ccccc2C(=O)c2c(NCCNCCO)ccc(NCCNCCO)c21` [AMETANTRONE], the EC50 [1] was 0.21 µg/mL (≈ 0.509 µM), the T/C [11] was 300% and the T/C [12] was 200%. It also gave an NADH oxidation [5] of 28.9 µM/min, a T/C [13] of 210% and a T/C [14] of 190%.

Work on `NCCNc1ccc(O)c2c1C(=O)c1ccccc1C2=O` yielded an EC50 [1] of 0.24 µg/mL (≈ 0.85 µM) and an NADH oxidation [5] of 25.7 µM/min.

`CN(C)CCNc1ccc(O)c2c1C(=O)c1ccccc1C2=N` showed an EC50 [1] of 2.21 µg/mL (≈ 7.14 µM), a T/C [15] of 100% and a T/C [16] of 125%. It also gave an NADH oxidn [5] of 17.7 µM/min and a T/C [17] of 92%.

With `N=C1c2ccccc2C(=O)c2c(NCCN)ccc(O)c21` the EC50 [1] was 0.89 µg/mL (≈ 3.16 µM), the T/C [18] was 109% and the T/C [19] was 118%. It also gave a T/C [20] of 118%, a T/C [21] of 100% and an NADH oxidn [5] of 20.9 µM/min. The T/C [22] was 55% and the T/C [23] was 109%.

With `COc1cccc2c1C(=N)c1c(O)ccc(NCCNCCO)c1C2=O` the EC50 [1] was 2.8 µg/mL (≈ 7.88 µM).

With `O=C1c2ccccc2C(=O)c2c(NCCNCCO)ccc(O)c21` the EC50 [1] was 0.27 µg/mL (≈ 0.827 µM), the T/C [24] was 117% and the T/C [25] was 127%. The NADH oxidation [5] was 28.9 µM/min, the T/C [26] was 109% and the T/C [27] was 100%.
